Screens as filed in PubChem BioAssay.
CaV13 FRET inh = Disruptors of the CACNA1D IQ motif to Ca2+-dependent inactivation inhibitor domain association, primary screening, Förster resonance energy transfer in intact living …. HEK cells, CFP/YFP FRET ICDI-IQ, plate reader, 10 min; percent FRET-ratio fall versus neutral wells. inhibition, % at 12.3 µM. 340,000 compounds, 0.098% hits. AID 743397;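 active means mean replicate inhibition of at least 30% and at least 1% of replicates passing that level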
NPR2 activator = GC-B (human) receptor activation. P20594. HEK293-GC-B cells, CNP EC30, cGMP TR-FRET; 0% at EC30 CNP, 100% saturating CNP. activation, % at 10 µM. 370,000 compounds, 0.11% hits;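 active means activation at 10 µM reaching about 35% in either raw or pattern-adjusted values, limit read from the data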
Xi reactivation = reactivates the inactive X chromosome in mouse fibroblasts | XiGFP mouse fibroblasts, % GFP-positive cells imaging, 3 d; cells co-treated with 5-aza-dC sensitizer; scaled so ellipticine positive control = 100% | activation, % at 7.58 µM | 360,000 compounds, 0.055% hits;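 active means mean normalized replicate activation at least 10% and every replicate at or above 10%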
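System: XiGFP fibroblasts, SV40-immortalized. Medium: DMEM plus 5-aza-dC sensitizer. Doses: single point. Timing: 3 d treatment, 15 min room-temperature fixation. Control set: ellipticine 6 µM.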
Glyco luc inh = blocks N-linked glycosylation in D54 reporter cells; D54 ERlucT glycosylation luciferase reporter, 24 h; percent of 100 nM tunicamycin response; reporter increase, % at 12.5 µM; 360,000 compounds, 0.23% hits; AID 588692;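 active means mean luciferase reporter signal, scaled so untreated is 0 and the glycosylation-blocking control 100, at or above a set limit in every replicate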;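 further: luciferase carries N-glycosylation sites so blocking glycosylation raises the light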
GC-A act = GC-A (human) enzyme activation; 370,000 compounds, 0.14% hits; P16066; activation, % at 10 µM; HEK293 GC-A cells, cGMP TR-FRET, EC30 ANP; 0% at EC30 ANP, 100% saturating ANP; in the data active means activation above about 40%
Vif inh = inhibitors of HIV Vif. HEK293T cells, Vif self-association by quenched fluorescence, imaging, 24 h. inhibition, % at 7.49 µM. 340,000 compounds, 0.35% hits. AID 602346; in the data active means inhibition above about 50%, passing the limit was not always enough
Hits are given with their value; 0 = inactive; - = no result given. An excerpt weighted towards active compounds, which were near 0.7% of everything screened.

SMILES | CaV13 FRET inh | NPR2 activator | Xi reactivation | Glyco luc inh | GC-A act | Vif inh
CN1C(=O)C(=Cc2ccc(N3CCCCC3)o2)C(=O)N(C)C1=S | 0 | 0 | - | 0 | 0 | 0
COc1cc2c(cc1OC)[C@@H]1C(=O)c3ccc4c(c3O[C@@H]1CO2)C[C@H](C(C)C)O4 | 0 | 0 | 0 | 0 | 0 | 0
CC(Cc1ccc(O)cc1)NCC(O)c1cc(O)cc(O)c1 (stereo unspecified) | 0 | 0 | 0 | 0 | 0 | 90
CC(C)NC(=O)N1CC2C(c3ccccc3)C(C1)N2C (stereo unspecified) | - | - | 0 | - | - | -
OC1(c2ccc(F)cc2)CCNC1 (stereo unspecified) | 0 | 0 | - | 0 | 0 | 82
CCOc1ccccc1-n1c(O)c(C=Nc2ccc(N(CC)CC)cc2)c(=O)[nH]c1=O | - | 0 | - | 29 | 0 | 0
O=C(Cn1ncc2c3ccccc3n(Cc3cccc(Cl)c3)c2c1=O)N1CCC2(CC1)OCCO2 | - | 0 | - | 0 | 0 | 56
NC(=O)c1cc(N2CC2)c([N+](=O)[O-])cc1[N+](=O)[O-] | 0 | 0 | 0 | 0 | 0 | 78
CNC1(c2ccc(F)cc2)CCCCC1 | 0 | 0 | 0 | 0 | 0 | 0
COC(=O)C[C@H]1CC[C@@H]2NC[C@@H](O)COC[C@H]2O1 | - | - | 0 | - | - | -
CC[n+]1c(/C=C/C=C/c2ccc(N(C)C)cc2)sc2ccccc21 | 0 | 0 | 0 | 28 | 0 | 0
N#Cc1cccc(-c2ccc([C@H]3[C@H](CO)N4CCCCN(C(=O)Cc5ccccc5)C[C@@H]34)cc2)c1 | - | - | 0 | - | - | -
CCOP(=O)(OCC)C(NC(=O)c1ccccc1)C(Cl)(Cl)Cl (stereo unspecified) | 0 | 0 | 0 | 0 | 0 | 0
COc1cc(C(O)CNC(C)C)cc(F)c1OC (stereo unspecified) | 0 | 0 | 0 | 0 | 0 | 55
COC(=O)c1ccc(N2CCN(C)CC2)c([N+](=O)[O-])c1 | 0 | 0 | 0 | 0 | 0 | 0
COc1cc(C(O)CN)ccc1O (stereo unspecified) | 0 | 0 | 0 | 0 | 0 | 0
COC(=O)[C@H]1[C@H](CO)[C@H]2Cn3c(ccc(-c4ccccc4F)c3=O)[C@@H]1N2C(C)=O | - | - | 0 | - | - | -
CC(C)OP(=O)(O)NC(=O)c1ccccc1 | 167 | 0 | 0 | 0 | 0 | 0
Cc1c2cnn(CC(=O)N3CCC4(CC3)OCCO4)c(=O)c2c(C)n1Cc1cccc(Cl)c1 | 0 | 0 | 0 | 0 | 0 | 0
CN1C(=O)C(=Cc2ccc(SC3CCCCC3)o2)C(=O)N(C)C1=O | 0 | 0 | 0 | 0 | 47 | 0
COc1cc2c(cc1OC)[C@H]1C(=O)c3ccc4c(c3O[C@H]1CO2)C[C@@H](C(C)(C)O)O4 | 0 | 0 | 0 | 0 | 56 | 0
O=C(NCNC(=O)NC1C(=O)NC(=O)N1CO)NC1C(=O)NC(=O)N1CO (stereo unspecified) | 0 | 0 | 0 | 0 | 0 | 123
C=C1C(=O)O[C@@H]2C[C@@H](C)[C@@H]3C=CC(=O)[C@@]3(C)[C@@H](O)[C@H]12 | 0 | 0 | 0 | 0 | 0 | 54
N#Cc1cccc(-c2ccc([C@@H]3[C@@H](CO)N4CCCCN(C(=O)Cc5ccncc5)C[C@H]34)cc2)c1 | - | - | 0 | - | - | -
C/C=C/c1ccc(C2[C@@H]3CN(C(=O)C4CCC4)C[C@H]2N3)cc1 (stereo partly specified) | - | - | 0 | - | - | -
